Data reported in ChEMBL document CHEMBL1687926, “14-Aminocamptothecins: their synthesis, preclinical activity, and potential use for cancer treatment” (J Med Chem, 2011).
“And” between values parts separate entries of the source, which are not always exact repeats. Equal values may be shown once.

Legend:
[1] = tested on: NCI-H460; assay: Cytotoxicity against human H460 cells after 72 hrs by alamar blue assay; assay type: functional, cell-based
How it was run: (§1)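 Cells seeded at 4 × 10³ per well and grown 24 h. Compounds dissolved in DMSO and diluted in medium to final concentrations, then incubated 72 h at 37 °C, 5% CO₂. Viable cells read by AlamarBlue; IC₅₀ taken as the concentration giving 50% growth inhibition.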

[2] = tested on: PC-3; assay: Cytotoxicity against human PC3 cells after 72 hrs by alamar blue assay; assay type: functional, cell-based; conditions: PC-3, 72 h; how it was run: as §1
[3] = tested on: HT-29; assay: Cytotoxicity against human HT-29 cells after 72 hrs by alamar blue assay; assay type: functional, cell-based; conditions: HT-29, 72 h; how it was run: as §1
[4] = tested on: SK-MEL-2; assay: Cytotoxicity against human SK-MEL-2 cells after 72 hrs by alamar blue assay; assay type: functional, cell-based; conditions: SK-MEL-2, 72 h; how it was run: as §1
[5] = tested on: A-375; assay: Cytotoxicity against human A375 cells after 72 hrs by alamar blue assay; assay type: functional, cell-based; conditions: A-375, 72 h; how it was run: as §1
[6] = tested on: Malme-3M; assay: Cytotoxicity against human MALME-3M cells after 72 hrs by alamar blue assay; assay type: functional, cell-based; how it was run: as §1
[7] = tested on: DU-145; assay: Cytotoxicity against human DU145 cells after 72 hrs by alamar blue assay; assay type: functional, cell-based; conditions: DU-145, 72 h; how it was run: as §1
[8] = tested on: LNCaP; assay: Cytotoxicity against human LNCAP cells after 72 hrs by alamar blue assay; assay type: functional, cell-based; how it was run: as §1
[9] = tested on: IGROV-1; assay: Cytotoxicity against human IGROV1 cells after 72 hrs by alamar blue assay; assay type: functional, cell-based; conditions: IGROV-1, 72 h; how it was run: as §1
[10] = tested on: NCI-H460; assay: Cytotoxicity against human H460 cells after 72 hrs by alamar blue assay in presence of 40 mg/ml HSA; assay type: functional, cell-based; conditions: NCI-H460, 72 h
How it was run: (§2)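 H460 cells seeded at 4 × 10³ per well and grown 24 h. Compounds then cocultured with cells for 72 h at 37 °C, with or without 40 mg/mL human serum albumin. Viability read by AlamarBlue; IC₅₀ = 50% growth inhibition. Ratio compares the IC₅₀ with HSA to the IC₅₀ without.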

[11] = tested on: NCI-H460; assay: Ratio IC50 for human H460 cells after 72 hrs in presence of 40 mg/ml HSA to IC50 for human H460 cells after 72 hrs; assay type: functional; how it was run: as §2
[12] = Cytotoxicity against human MESSA cells after 72 hrs by alamar blue assay; assay type: functional, cell-based; conditions: MES-SA; how it was run: as §1
[13] = Cytotoxicity against human MES-SA/Dx5 cells overexpressing MDR1 after 72 hrs by alamar blue assay; assay type: functional, cell-based; conditions: MES-SA/Dx5, 72 h; how it was run: as §1
[14] = tested on: NCI-H69; assay: Cytotoxicity against human H69 cells after 72 hrs by alamar blue assay; assay type: functional, cell-based; conditions: NCI-H69, 72 h; how it was run: as §1
[15] = Resistance ratio of IC50 for human MES-SA/Dx5 cells overexpressing MDR1 after 72 hrs to IC50 for human MESSA cells after 72 hrs; assay type: functional
How it was run: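 Cytotoxicity compared in MDR1-overexpressing lines and their parental wild-type lines. 72 h exposure at 37 °C, viability by AlamarBlue, IC₅₀ at 50% growth inhibition. Resistance ratio = IC₅₀ in overexpressing line / IC₅₀ in parental line.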

[16] = Cytotoxicity against human bone marrow cell by CFU-GM assay; assay type: cell-based; conditions: for IC50: Homo sapiens, Bone marrow cell; for IC90: human, bone marrow cells
[17] = Cytotoxicity against mouse bone marrow cell by CFU-GM assay; assay type: cell-based
How it was run: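 CFU-GM colony assay on normal human bone marrow (thawed) or mouse femoral marrow (freshly extracted). Human colonies scored after 16-18 days. IC₅₀ taken from triplicate assays.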

[18] = Ratio of IC50 for mouse bone marrow cell to IC50 for human bone marrow cell; assay type: cell-based; conditions: bone marrow cells
How it was run: (§3)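 CFU-GM colony assay in triplicate at 2 × 10⁴ cells per culture, using thawed normal human bone marrow or fresh mouse femoral marrow. Colonies were scored after 16-18 days. The IC50 or IC90 from each species gave the mouse/human ratio.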

[19] = Ratio of IC90 for mouse bone marrow cell to IC90 for human bone marrow cell; assay type: ADME, cell-based; conditions: bone marrow cells; how it was run: as §3
[20] = Tmax in CD-1 mouse plasma at 50 mg/kg, ip by LC/MS/MS analysis; assay type: ADME, organism-based; parameters: dose 50 mg/kg, route intraperitoneal
How it was run: (§4)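 CD-1 mice (~25 g) given 50 mg/kg ip in 5% DMSO/5% Tween 80 in water; three mice per time point, sampled up to 480 min. Blood taken by cardiac puncture into EDTA, then whole brain excised and homogenized in water. Proteins precipitated with ice-cold acetonitrile containing propranolol internal standard; supernatant analysed by HPLC/MS/MS.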

[21] = Cmax in CD-1 mouse plasma at 50 mg/kg, ip by LC/MS/MS analysis; assay type: ADME, organism-based; parameters: dose 50 mg/kg, route intraperitoneal; how it was run: as §4
[22] = AUC in CD-1 mouse plasma at 50 mg/kg, ip by LC/MS/MS analysis; assay type: ADME, organism-based; parameters: dose 50 mg/kg, route intraperitoneal; how it was run: as §4
[23] = Half life in CD-1 mouse plasma at 50 mg/kg, ip by LC/MS/MS analysis; assay type: ADME, organism-based; parameters: dose 50 mg/kg, route intraperitoneal; how it was run: as §4
[24] = Tmax in CD-1 mouse brain at 50 mg/kg, ip by LC/MS/MS analysis; assay type: ADME, organism-based; parameters: dose 50 mg/kg, route intraperitoneal; how it was run: as §4
[25] = Cmax in CD-1 mouse brain at 50 mg/kg, ip by LC/MS/MS analysis; assay type: ADME, organism-based; parameters: dose 50 mg/kg, route intraperitoneal; how it was run: as §4
[26] = AUC in CD-1 mouse brain at 50 mg/kg, ip by LC/MS/MS analysis; assay type: ADME, organism-based; parameters: dose 50 mg/kg, route intraperitoneal; how it was run: as §4
[27] = Half life in CD-1 mouse brain at 50 mg/kg, ip by LC/MS/MS analysis; assay type: ADME, organism-based; parameters: dose 50 mg/kg, route intraperitoneal; how it was run: as §4
[28] = Ratio of drug level in brain to plasma in CD-1 mouse at 50 mg/kg, ip; assay type: ADME, organism-based; parameters: dose 50 mg/kg, route intraperitoneal; how it was run: as §4
[29] = tested on: NCI-H460; assay: Antitumor activity against human H460 cells xenografted in nu/nu mouse assessed as tumor growth inhibition at 30 mg/kg, po QD for 5 days followed by 2days without treatment for 2 weeks; assay type: functional; parameters: scale not given: the % may be the effect or the level left
How it was run: (§5)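 Female nude (nu/nu) mice (males for prostate model) implanted sc in the flank with tumor cells (1 × 10⁶ for H460). Dosing began at 100-150 mm³, 10 mice/group. Oral gavage in 5% DMSO/5% Tween 80/1% CMC in water, 5 days on/2 off per cycle, 2 or 4 cycles. Volume = length×width²/2, measured twice weekly. TGI = (1 − ΔT/ΔC)×100; TGD = extra days to reach 500 mm³ versus control.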

[30] = tested on: NCI-H460; assay: Antitumor activity against human H460 cells xenografted in nu/nu mouse assessed as tumor growth delay at 30 mg/kg, po QD for 5 days followed by 2days without treatment for 2 weeks; assay type: functional; how it was run: as §5
[31] = tested on: Mus musculus; assay: Toxicity in nu/nu mouse assessed as body weight loss at 30 mg/kg, po QD for 5 days followed by 2 days without treatment for 2 weeks; assay type: organism-based; parameters: dose 30 mg/kg, route oral; conditions: in vivo
How it was run: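 Female nude (nu/nu) mice (males for prostate model) bearing sc xenografts, dosing started at 100-150 mm³, 10/group. Oral gavage in 5% DMSO/5% Tween 80/1% CMC in water, QD 5 days on/2 off per cycle, 2 or 4 cycles. Body weight recorded twice weekly; maximum loss reported.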

[32] = tested on: H69AR; assay: Cytotoxicity against human H69AR cells overexpressing MRP1 after 72 hrs by alamar blue assay
[33] = Resistance ratio of IC50 for human H69AR cells overexpressing MRP1 after 72 hrs s to IC50 for human H69 cells after 72 hrs
[34] = tested on: NCI-H460; assay: Antitumor activity against human H460 cells xenografted in nu/nu mouse assessed as tumor growth inhibition at 2 mg/kg, po QD for 5 days followed by 2days without treatment for 2 weeks; assay type: functional; parameters: scale not given: the % may be the effect or the level left
How it was run: (§6)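 Nude mice (nu/nu), females, or males for the prostate model, 4-6 weeks old, implanted sc in the flank with tumor cells (H460 at 1 × 10⁶). Groups of 10 were randomized at 100-150 mm³. Dosing was oral gavage in 5% DMSO/5% Tween 80/1% CMC in water, QD 5 days on/2 off per cycle, for 2 cycles (H460, PC-3) or 4 cycles (HT29). Tumor volume (length × width²/2) and body weight were measured twice weekly.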

[35] = tested on: NCI-H460; assay: Antitumor activity against human H460 cells xenografted in nu/nu mouse assessed as tumor growth delay at 2 mg/kg, po QD for 5 days followed by 2days without treatment for 2 weeks; assay type: functional; how it was run: as §6
[36] = tested on: PC-3; assay: Antitumor activity against human PC3 cells xenografted in nu/nu mouse assessed as tumor growth inhibition at 2 mg/kg, po QD for 5 days followed by 2days without treatment for 2 weeks; assay type: functional; parameters: scale not given: the % may be the effect or the level left; how it was run: as §6
[37] = tested on: PC-3; assay: Antitumor activity against human PC3 cells xenografted in nu/nu mouse assessed as tumor growth delay at 2 mg/kg, po QD for 5 days followed by 2days without treatment for 2 weeks; assay type: functional; how it was run: as §6
[38] = tested on: Mus musculus; assay: Toxicity in nu/nu mouse assessed as body weight loss at 2 mg/kg, po QD for 5 days followed by 2 days without treatment for 2 weeks; assay type: organism-based; parameters: dose 2 mg/kg, route oral; conditions: in vivo; how it was run: as §6
[39] = tested on: Mus musculus; assay: Toxicity in nu/nu mouse assessed as body weight loss at 2 mg/kg, po QD for 5 days followed by 4 days without treatment for 2 weeks; assay type: organism-based; parameters: dose 2 mg/kg, route oral; conditions: in vivo
[40] = tested on: HT-29; assay: Antitumor activity against human HT-29 cells xenografted in nu/nu mouse assessed as tumor growth delay at 2 mg/kg, po QD for 5 days
[41] = tested on: HT-29; assay: Antitumor activity against human HT-29 cells xenografted in nu/nu mouse assessed as tumor growth inhibition at 2 mg/kg, po QD for 5 days; parameters: scale not given: the % may be the effect or the level left

Row | SMILES | IC50 ([1]; Homo sapiens, NCI-H460, 72 h) [nM] | IC50 [2] [nM] | IC50 [3] [nM] | IC50 [4] [nM] | IC50 [5] [nM] | IC50 [6] [nM] | IC50 [7] [nM] | IC50 [8] [nM] | IC50 [9] [nM] | IC50 [10] [nM] | Ratio [11] | IC50 [12] [nM] | IC50 [13] [nM] | IC50 [14] [nM] | Ratio [15] | IC50 [16] [nM] | IC90 [16] [nM] | IC50 [17] [nM] | IC50 [32] [nM] | Ratio [33] | also measured
1 | CC[C@@]1(O)C(=O)OCc2c1c(N)c1n(c2=O)Cc2cc3ccccc3nc2-1 | 18 | 43 | 230 | 170 | 22 | 780 | 780 | 110 | 120 | 120 | 5 | 58 | 60 | 91 | 1 | 710 | 4800 | 10 | 91 | 1 | IC50 ([1]; nci-h460): 23 nM; selectivity ratio [18]: 6; selectivity ratio [19]: 4; Tmax [20]: 0.5 h; Cmax [21]: 600 ng/mL; AUC [22]: 1500 ng·h/mL; half-life [23]: 4.17 h; Tmax [24]: 0.5 h; Cmax [25]: 600 ng/mL; AUC [26]: 1670 ng·h/mL; half-life [27]: 3.5 h; Kp [28]: 101; Activity [29]: 79%; Time [30]: 15 days; Activity [31]: 4%
2 | CC[C@@]1(O)C(=O)OCc2c1cc1n(c2=O)Cc2cc3ccccc3nc2-1 [CAMPTOTHECIN] | 13 | 12 | 260 |  |  |  |  |  |  | > 1000 | >77 | 57 | 52 | 1 | 1 |  |  |  | > 300 | >250 | 
3 | CC[C@@]1(O)C(=O)OCc2c1cc1n(c2=O)Cc2cc3c(CN(C)C)c(O)ccc3nc2-1 [TOPOTECAN] | 45 | 45 | > 1000 | 140 | 13 | 1000 | 1000 | 9 | 160 | 110 | 2 | 4 | 33 | 6 | 8 | 8 | 50 | 130 | > 300 | >47 | selectivity ratio [18]: 16; selectivity ratio [19]: 14; Activity [34]: 46%; Time [35]: 5 days; Activity [36]: 79%; Time [37]: 21 days; Activity [38]: 9%; Activity [39]: 0% and 1%; Time [40]: 16 days; Activity [41]: 70%
4 | CCc1c2c(nc3ccccc13)-c1c3c(c(CO)c(=O)n1C2)[C@@](O)(CC)C(=O)N3 | > 10000 |  |  |  |  |  |  |  |  |  |  |  |  |  |  |  |  |  |  |  | 
5 | CC[C@@]1(O)C(=O)OCc2c1c([N+](=O)[O-])c1n(c2=O)Cc2cc3ccccc3nc2-1 | 3000 |  |  |  |  |  |  |  |  |  |  |  |  |  |  |  |  |  |  |  | 
